Measured values taken from ChEMBL document CHEMBL1157333, “Cytotoxic dihydroagarofuranoid sesquiterpenes from the stem of Microtropis fokienensis” (J Nat Prod, 2006).
≈ marks a conversion by molar mass, not a printed value.

Tests used:
[1] = test system: P388; assay: Cytotoxicity against mouse P388 cells after 3 days by MTT assay; format: functional, cell-based; conditions: P388, 72 h
How it was run: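 Mouse lymphocytic leukemia cells grown in Fisher's medium with 10% heat-inactivated FCS at 37 °C, 5% CO2. Seeded at 1500 cells/well in 200 µL cultures, then given compounds in 0.5% DMSO at eight concentrations in triplicate for 3 days. MTT added, formazan dissolved in DMSO and read at 540 nm. IC50 is the concentration giving 50% absorbance reduction versus untreated cells. Assays repeated three times.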

[2] = test system: HT-29; assay: Cytotoxicity against human HT29 cells after 6 days by MTT assay; format: functional, cell-based; conditions: HT-29, 144 h
How it was run: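 Human colon carcinoma cells from ATCC kept in RPMI 1640 with 10% heat-inactivated FCS at 37 °C, 5% CO2. Plated at 1000 cells/well and exposed 6 days to eight concentrations spanning a 128-fold range, in triplicate, in 0.5% DMSO. Then 1 mg/mL MTT added for 5 h at 37 °C, formazan dissolved in DMSO, read at 540 nm. IC50 is 50% absorbance reduction versus untreated cells. Three repeats.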

Row | SMILES | IC50 [1] [µg/mL] | IC50 [2] [µg/mL]
1 | CO[C@H](C(=O)[C@@H](O)[C@@H](C)O)[C@@H]1Cc2cc3cc(O[C@H]4C[C@@H](O[C@@H]5C[C@@H](O)[C@H](O)[C@@H](C)O5)[C@H](O)[C@@H](C)O4)c(C)c(O)c3c(O)c2C(=O)[C@H]1O[C@H]1C[C@@H](O[C@@H]2C[C@@H](O)[C@@H](O[C@@H]3C[C@](C)(O)[C@H](O)[C@@H](C)O3)[C@@H](C)O2)[C@H](O)[C@@H](C)O1 [PLICAMYCIN] | 0.06 (≈ 0.0553 µM) | 0.08 (≈ 0.0737 µM)
2 | CC(=O)O[C@H]1[C@@H](OC(=O)c2ccccc2)C[C@@H](C)[C@]23OC(C)(C)[C@H](C[C@H](OC(=O)c4ccccc4)[C@]12COC(=O)c1ccccc1)[C@H]3OC(=O)c1ccccc1 [FOKIENAGAROFURAN D] | 0.036 (≈ 0.0473 µM) | 0.058 (≈ 0.0762 µM)
3 | CC(=O)O[C@@H]1[C@H]2C[C@H](OC(=O)c3ccccc3)[C@]3(COC(=O)c4ccccc4)[C@@H](OC(C)=O)[C@@H](OC(=O)c4ccccc4)C[C@@H](C)[C@@]13OC2(C)C [FOKIENAGAROFURAN A] | 0.032 (≈ 0.0458 µM) | 0.054 (≈ 0.0773 µM)
4 | CC(=O)O[C@@H]1[C@H]2C[C@H](OC(=O)c3ccccc3)[C@]3(COC(=O)CC(C)C)[C@@H](OC(C)=O)[C@@H](OC(=O)c4ccccc4)C[C@@H](C)[C@@]13OC2(C)C | 0.051 (≈ 0.0751 µM) | 0.082 (≈ 0.121 µM)
5 | CC(=O)O[C@H]1CC[C@@H](C)[C@]23OC(C)(C)[C@H](C[C@H](OC(=O)c4ccccc4)[C@]12COC(=O)c1ccccc1)[C@H]3OC(C)=O | 0.043 (≈ 0.0743 µM) | 0.071 (≈ 0.123 µM)
